Compound activity from PubChem.
Rev-erbA mod: Rev-erb alpha (human) modulation. Rev-erbα–FITC-DNA binding, fluorescence polarization, 90 min. activity, % at 10 µM. actives 0.79% (n = 370,000). AID 1259318;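 active means activity above about 14%, limit read from the data; passing the limit was not always enough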;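 further: 0% = DMSO wells with 35 nM protein and 100% = DMSO wells with 750 nM protein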
NR2E3 ag-1: NR2E3 (human) agonism | GST-NR2E3/biotin-RetCOR TR-FRET, 1536-well | inhibition of corepressor binding, % at 4.78 µM | actives 0.12% (n = 320,000) | AID 2300;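 active means percent inhibition above the cutoff of mean plus 3 SD of all tested compounds, set per screening campaign, cut at about 20% in these data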;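 further: 0% = DMSO wells and 100% = biotin wells as full block of FRET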
Target sequence (Q9Y5X4 whole entry, looked up): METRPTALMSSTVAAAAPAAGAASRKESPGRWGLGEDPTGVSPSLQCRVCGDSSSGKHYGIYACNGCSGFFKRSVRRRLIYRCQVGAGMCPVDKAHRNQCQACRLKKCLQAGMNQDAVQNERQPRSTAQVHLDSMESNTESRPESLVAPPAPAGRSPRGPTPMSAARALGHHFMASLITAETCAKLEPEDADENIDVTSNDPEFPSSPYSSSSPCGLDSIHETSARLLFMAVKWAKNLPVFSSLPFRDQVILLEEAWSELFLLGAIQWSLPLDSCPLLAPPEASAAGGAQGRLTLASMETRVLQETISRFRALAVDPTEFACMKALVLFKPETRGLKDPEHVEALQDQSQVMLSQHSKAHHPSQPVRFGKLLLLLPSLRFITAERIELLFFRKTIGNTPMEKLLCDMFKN
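Test system – NR2E3–RetCOR corepressor complex · Quantity – NR2E3 fusion 1.35 nM · Buffer or medium – Tris pH 7.5 · Incubation – Compound–protein incubation for 5 h at 4 °C · Technique – TR-FRET, Eu(K)-anti-GST donor, streptavidin-D2 acceptor, ex 340, em 617/671 nm · Evaluation – percent inhibition of 671/617 nm emission ratio versus biotin and DMSO controls · Plate – 1536-well format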
NR2E3 ag-2: activates human NR2E3 receptor. CHO-S Gal4-NCOR/VP16-NR2E3 two-hybrid, luciferase. actives 0.35% (n = 360,000). Q9Y5X4. inhibition of corepressor binding, % at 3.98 µM;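 active means inhibition above the mean of all tested compounds plus 3 SD, cut at about 70% in these data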;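 further: 0% = DMSO with NR2E3 transfected cells and 100% = cells lacking NR2E3 construct; higher means lower luciferase signal from less NR2E3 corepressor binding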
SKN-1 inh: C. elegans SKN-1 inhibition; C. elegans VP596 Pgst-4::GFP/RFP ratio, acrylamide-induced, 24 h; inhibition, % at 21.8 µM; actives 0.49% (n = 360,000);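 active means interference check ratio from 0.5 to 1.5 plus GFP to RFP signal ratio inhibition reaching or exceeding a fixed threshold, cut at about 30% in these data, passing the limit was not always enough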
PG9 binder: binds the HIV-1 gp120 antibody PG9. TR-FRET gp120-PG9 antibody binding. inhibition, % at 6.7 µM. actives 0.43% (n = 360,000). AID 624416; in the data active means inhibition above about 8.5%
MT1-MMP act inh: MT1-MMP (human) activation inhibition | actives 0.061% (n = 360,000) | P50281 | AID 651647 | GFP/RFP ratio change, % at 20 µM | HT1080 RFP-PRO-GFP cells, GFP/RFP ratio fluorescence, overnight; percent of plate control window, DMSO zero;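 active means GFP/RFP ratio change of at least 30% with cell ATP level not reduced by more than half and red fluorescence within 50% of control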
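Assay system: HT1080 RFP-PRO-GFP cells. Benchmarks: DMSO vehicle wells and RFP-L50D-GFP reporter cell wells. Times: overnight cell settling, then overnight compound exposure, 37 °C, 5% CO2. Compound: 20 µM single dose, 1% DMSO. Read-out basis: GFP/RFP fluorescence ratio.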
* marks the source's active call; other numbers are inactive results; nt = no result shown. In the library only some 1.9% were active in any assay of this set; here they are far more common.

SMILES | Rev-erbA mod | NR2E3 ag-1 | NR2E3 ag-2 | SKN-1 inh | PG9 binder | MT1-MMP act inh
COc1ccc(-n2sc3c(c2=S)-c2cc(OC)ccc2NC3(C)C)cc1 | 5 | 1 | 0 | 40* | -3 | 2
Cc1c(C)n(CC(O)CN2CCCCCC2)c2ccccc12 (stereo not given) | 6 | 0 | -24 | 0 | -2 | 1
Cc1cccc(C)c1-n1nnnc1C1c2ccccc2OCC(=O)N1Cc1ccc(F)cc1 (stereo not given) | 4 | nt | nt | nt | nt | nt
O=C(NC(=S)N1CCN(C/C=C/c2ccccc2)CC1)c1ccco1 | 4 | 0 | 1 | 10 | -2 | 5
COC(=O)c1ccccc1NC(=O)c1sc(Cl)nc1C | -2 | -2 | -16 | 4 | -1 | 1
CC(C)(C)C1C/C(=C/c2ccccn2)C(=O)/C(=C/c2ccccn2)C1 (stereo not given) | nt | 1 | 96* | -1 | nt | -19
CC(=O)Nc1ccc(S(=O)(=O)NCc2ccc(C)cc2)cc1 | -7 | -3 | 5 | -12 | -2 | -1
CCCc1nc2ccccc2c(=O)n1CC(=O)c1ccccc1 | -2 | 0 | 0 | -9 | -2 | -5
COc1ccc(C(C(=O)NC2CCCCC2)N(Cc2cccs2)C(=O)Cc2c[nH]c3ccccc23)cc1 (stereo not given) | 3 | -1 | -24 | 39* | -1 | -8
COc1cccc(/C=N/N2C(=O)CSC2=S)c1O | 6 | 0 | -42 | -8 | -5 | 27
O=C(NCC1CCN(C(=O)C(=O)c2cc3ccccc3o2)CC1)c1cccnc1 | 1 | nt | nt | nt | -1 | nt
COC(=O)c1ccc(-c2ccc(Cl)cc2)nc1C | -5 | 1 | -158 | 51* | -1 | -2
CN1CCCN(S(=O)(=O)c2ccc3c(c2)CCC(=O)N3)CC1 | 0 | nt | nt | nt | nt | nt
COc1cc(/C=N/N2C(=O)CSC2=S)cc(Br)c1O | 3 | nt | -11 | 43* | -5 | -43
CCOC(=O)C1=CCN(S(=O)(=O)c2ccccc2F)C1c1ccc(Br)cc1 (stereo not given) | 4 | nt | nt | nt | 0 | nt
Cc1cc(-c2n[nH]c(=S)n2N=Cc2cccc(OCc3ccccc3)c2)n[nH]1 | 0 | nt | nt | nt | nt | nt
Cc1c(C(=O)NCc2ccc3c(c2)cc(C)n3C)cccc1[N+](=O)[O-] | -2 | 5 | 4 | 55 | 0 | 62
Cc1cc2cc(CNC(=S)Nc3ccc(OC(F)(F)F)cc3)ccc2n1C | -11 | 0 | -24 | 57* | 1 | 50
COc1ccc2c(c1)-c1c(sn(-c3ccccc3)c1=S)C(C)(C)N2 | 1 | -4 | 8 | 4 | 2 | -3
Oc1c(N=Nc2ccccn2)ccc2ccccc12 | -12 | -2 | -11 | 46* | -7 | 77
O=C(c1cc(COc2ccc(F)cc2Cl)on1)N1CC2C[C@@H]3CC1C[C@H](C2)C3 | 1 | -2 | -116 | 35* | -2 | -3
C=CCN1C(=O)CS/C1=C(\C#N)S(=O)(=O)c1ccc(C)cc1 | 0 | -2 | -30 | 34* | -1 | 38
Cc1cc(NC(=O)COc2ccc3ccccc3c2Br)no1 | 4 | nt | -11 | 1 | 10.0* | 1
CCCCOc1ccc(C2/C(=C(\O)c3ccc4c(c3)OCCO4)C(=O)C(=O)N2CCCN2CCOCC2)cc1 (stereo not given) | 7 | 6 | -16 | -5 | 1 | -2
COc1cccc(-c2cccc(NC(=O)C3CCN(CC4CCOC4)CC3)c2)c1 (stereo not given) | 1 | -1 | 5 | 46* | -1 | -1
SMILES | Rev-erbA mod | NR2E3 ag-1 | NR2E3 ag-2 | SKN-1 inh | PG9 binder | MT1-MMP act inh
COCc1cc(N2CCN(C(=O)OC(C)(C)C)C[C@H]2C)ccc1N1C[C@@H](C)O[C@@H](C)C1 | -2 | nt | nt | nt | -1 | nt
CC(C)C(c1nnnn1Cc1ccco1)N1CCN(C2CCCC2)CC1 (stereo not given) | 1 | 5 | -4 | 51* | 1 | 2
C=CCN1C(=O)[C@@H](CC(=O)NCc2cccc(C(F)(F)F)c2)[C@]2(C(=O)OCC)CCCCC/C=C/12 | 0 | nt | nt | nt | nt | nt
COc1cccc(-n2cnnn2)c1 | 1 | 1 | 7 | 40* | -3 | -3
COc1cccc(/C=C2\CC(C)Cc3c2nc2ccccc2c3C(=O)O)c1OC (stereo not given) | 7 | 4 | -8 | 40* | -2 | 0
COc1ccc(CC(=O)Nc2c(C(N)=O)oc3ccccc23)cc1OC | 2 | 8 | -3 | 3 | -2 | 2
N#CC1=C(N)SC(N)=C(C#N)C1c1cccc(O)c1 | 1 | 6 | -12 | 8 | 22* | -170
Fc1ccccc1NC(=S)NN(Cc1ccccc1)c1ccccc1 | -1 | -4 | -19 | 39* | 0 | -2
CC(=O)Nc1ccc(S(=O)(=O)NCc2ccc3c(c2)cc(C)n3C)cc1 | -7 | 3 | -13 | 50* | 3 | 47
Cc1[nH]c2ccccc2c1CC(=O)Nc1ccc(Nc2cccnc2)c(-c2cc(F)cc(F)c2)c1 | -3 | nt | nt | nt | -1 | nt
COc1ccc(C2C(C#N)=C(N)SC(N)=C2C#N)cc1OC | 0 | 11 | 6 | 19 | 8 | -220
Cc1ccc2c(c1)c(C)c(C)n2CC(O)CN1CCOCC1 (stereo not given) | 0 | -1 | -2 | 39* | -3 | 10
O=C(CSc1ncnc2scc(-c3ccc(Cl)cc3)c12)NCc1ccc2c(c1)OCO2 | 7 | nt | -1 | 46* | 1 | -2
O=C(c1ccco1)N1CCN(C/C=C/c2ccccc2)CC1 | -4 | -2 | -1 | 35* | -1 | 2
CC1C/C(=C/c2ccccn2)C(=O)/C(=C/c2ccccn2)C1 (stereo not given) | nt | -3 | 62 | -2 | nt | -24
Cc1cc2cc(CNC(=O)c3ccc(S(=O)(=O)N(C)C)cc3)ccc2n1C | -4 | 1 | 3 | 45* | 2 | 32
C=CCOc1cccc(C2/C(=C(/O)c3ccc(C)cc3)C(=O)C(=O)N2CCN2CCOCC2)c1 (stereo not given) | 2 | 1 | -11 | 8 | -2 | 0
Cc1cc2cc(CNC(=O)c3cccc([N+](=O)[O-])c3)ccc2n1C | 3 | 5 | 1 | 47* | 3 | -1
COCCN(CCOC)C(=O)[C@@H](Cc1ccccc1)NC(=O)[C@H]1O[C@@H](n2ccc(N)nc2=O)[C@H](O)[C@@H]1O | 5 | nt | nt | nt | -1 | nt
Clc1cc(Cl)c2nc(N3CCCC3)sc2c1 | 4 | 3 | -28 | 37* | 2 | -2
CCOC(=O)N1CCN(C(=O)Nc2ccc(Cl)cc2)CC1 | -1 | -4 | -12 | 35* | -1 | -2
Cc1cc(OCc2cccc(Cl)c2)c(C)cc1CN1CCOCC1 | -2 | 3 | -29 | 72* | 0 | -2
